TRAIL sens C8 = sensitizes caspase-8 expressing cells to TRAIL; NB7+C8 cells + TRAIL, ATPlite viability luminescence; inhibition (viability loss, TRAIL sensitization), % at 10 µM; hit rate 1% among 360,000; AID 624354;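 active = compounds causing at least 50% loss of cell viability in the single-dose screen, relative to plate controls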
FLuc inh counter = counter-screen for luciferase assay inhibitors: firefly luciferase inhibition. inhibition, % at 10 µM. hit rate 1.5% among 200,000. P08659. ATPLite firefly luciferase biochemical luminescence, 10 min. AID 1006;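 active = inhibition above about 50% when tested at 10 µM, limit read from the data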
Target sequence (P08659 whole entry, looked up): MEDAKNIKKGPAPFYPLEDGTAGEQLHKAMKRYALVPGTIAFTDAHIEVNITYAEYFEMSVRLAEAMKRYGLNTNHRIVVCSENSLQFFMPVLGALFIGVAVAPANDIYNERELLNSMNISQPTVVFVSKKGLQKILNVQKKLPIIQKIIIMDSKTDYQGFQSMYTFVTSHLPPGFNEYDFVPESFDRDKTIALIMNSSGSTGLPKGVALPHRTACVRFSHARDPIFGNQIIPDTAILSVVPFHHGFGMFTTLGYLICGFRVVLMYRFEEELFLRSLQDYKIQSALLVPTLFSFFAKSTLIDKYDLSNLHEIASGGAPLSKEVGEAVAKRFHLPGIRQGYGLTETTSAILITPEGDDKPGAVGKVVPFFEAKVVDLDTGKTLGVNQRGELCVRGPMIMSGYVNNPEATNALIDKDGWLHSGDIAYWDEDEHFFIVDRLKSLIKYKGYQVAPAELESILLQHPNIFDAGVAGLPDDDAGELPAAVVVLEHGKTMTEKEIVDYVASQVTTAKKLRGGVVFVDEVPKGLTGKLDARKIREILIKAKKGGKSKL
NF-kB expr up = raises NF-kB expression in human neuronal cells; NF-kB reporter expression; active compounds read high; fold change at 12.5 µM; hit rate 1.6% among 190,000; AID 1239; in the data active = fold change above about 3.3
FLuc act counter = affects firefly luciferase, flagging false hits in luciferase stimulation screens. P08659. activation factor at 10 µM. ATPlite luciferase biochemical, luminescence, 10 min; 0 = ATP-free wells, 1 = DMSO control. 200,000 tested, under 10 active;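 active = luciferase activation factor, scaled between plate controls, of at least 2 with compound at 10 µM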
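test system = cell-free luciferase reagent | medium = PBS as buffer for the ATP substrate | dosing = test compounds dosed from 2 mM stocks in 100% DMSO | incubation = 10 min at ambient temperature | detection = luminescence measurement of luciferase light output | benchmarks = low control with PBS replacing ATP, high control enzyme plus ATP without compound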
APP 5'UTR act = activates APP 5'UTR luciferase reporter; activation, % at 2 µM; SH-SY5Y APP 5'UTR luciferase reporter, luminescence; zero percent = DMSO vehicle wells; AID 1276; hit rate 1% among 190,000;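 active = activation above a set limit, based on mean plus 3 SD of controls, cut at about 140% in these data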
PPC-1+TRAIL kill = compounds killing PPC-1 cancer cells with TRAIL present (potentiator screen, no TRAIL-free arm). PPC-1 cells + TRAIL, ATPLite viability luminescence. cell killing (% activity), % at 4 µM or 5 µM. hit rate 0.41% among 220,000. AID 1443;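 active = cell killing above 50% in the first pass at 4 µM, then a duplicate retest at 5 µM averaging 50% or more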
Hits are given with their value; - = inactive; . = no result given. In the library only some 2.2% were active in any assay of this set; here they are far more common.

SMILES	TRAIL sens C8	FLuc inh counter	NF-kB expr up	FLuc act counter	APP 5'UTR act	PPC-1+TRAIL kill
O=C(c1ccc(CSc2nc3ccncc3[nH]2)cc1)N1CCCCC1	-	68	-	-	-	-
CCOC(=O)c1c(C)nc2c(c1-c1cc(OC)c(OC)c(OC)c1)C(=O)c1ccccc1-2	66	-	-	-	-	-
O=C(Nc1sc2c(c1C(=O)O)CCCCC2)c1cccs1	-	84	-	-	174	-
CC1CCN(c2ccc(-c3cccs3)nn2)CC1	97	.	.	.	.	.
C=CCNc1ncnc2c1[nH]c1ccc(C)cc12	-	-	4.5	-	179	-
O=C(Nc1ccc(N2CCCCC2)c(Cl)c1)c1ncn[nH]1	-	56.6	-	-	-	-
COc1cc(OC)cc(C(=O)NC(=S)Nc2nc(-c3cc4ccccc4o3)cs2)c1	-	.	.	.	.	-
Cc1ccc(C(C#N)=Cc2ccc3c(c2)OCO3)cc1	56.0	.	.	.	.	.
CC1CCCN(CC(=O)Nc2ccc(S(=O)(=O)N3CCCC3)cc2)C1 (stereo unspecified)	-	.	.	.	.	.
CN(C)CCCN(C(=O)C1COc2ccccc2O1)c1nc2cc3c(cc2s1)OCO3 (stereo unspecified)	-	.	.	.	.	.
CC(C)c1nc2ccc(NC(=O)C3CCCCC3)cc2[nH]1	-	-	-	-	-	-
CC1=C(C(=O)OCc2cc(C)on2)N2C(=O)[C@@H](NC(=O)OCc3cc(C)on3)[C@H]2SC1	-	.	.	.	.	.
Cc1cccc(/C(N)=N/OC(=O)Cc2ccccc2)c1	-	-	-	-	-	-
CCN(CC)c1ccc(C(=S)NC2CCCCC2)cc1	-	-	-	-	-	-
COc1ccc(/C=N/N=C/c2ccc(OC)c(OC)c2)cc1OC	-	-	-	-	-	-
CSc1ccc(-c2cc(=O)c3ccccc3o2)cc1	-	-	-	-	141.8	-
Clc1ccc(OCc2nc(-c3ccccn3)no2)c(Br)c1	52	70	-	-	138	-
CCCc1ccc(-c2cc(NC(=O)CSc3nnc(N)s3)n(-c3ccccc3)n2)cc1	63	65	4.4	-	-	-
COc1cccc(NC(=O)n2ncc3c(C)cccc32)c1	53.3	.	.	.	.	.
CN(C)CCN(C(=O)C1CCN(S(=O)(=O)c2cccs2)CC1)c1nc2c(F)cccc2s1	-	.	.	.	.	.
CCOC(=O)C1(Cc2ccccc2C(F)(F)F)CCN(Cc2ccon2)CC1	-	.	.	.	.	-
N#Cc1cccc(NC(=O)CNc2cc(S(=O)(=O)N3CCOCC3)ccc2N2CCCC2)c1	-	.	.	.	.	.
CCN(c1ccccc1)S(=O)(=O)c1ccc(C(=O)Nc2ccncc2)cc1	-	.	.	.	.	.
CN(C)CCNC(=O)c1cc2c(s1)-c1ccc(Cl)cc1SC2	97	.	.	.	.	.
O=C1OC(c2ccccc2)=C/C1=C/c1cccs1	-	79	-	-	-	-
SMILES	TRAIL sens C8	FLuc inh counter	NF-kB expr up	FLuc act counter	APP 5'UTR act	PPC-1+TRAIL kill
Cc1ccc([N+](=O)[O-])cc1N=Nc1c(C)[nH]n(C(N)=S)c1=O	-	.	.	.	.	.
COc1ccc(C(=O)OC(C)C(=O)NCC2CCCCC2)cc1S(=O)(=O)N1CCOCC1 (stereo unspecified)	-	.	.	.	.	.
CCc1cccc(CC)c1NC(=S)NCc1nc2ccccc2[nH]1	-	-	-	-	-	-
C=C1CC(COc2ccc3c(C)c(Cl)c(=O)oc3c2)(c2ccccc2)OC1=O (stereo unspecified)	90	.	.	.	.	.
COc1ccc(C=C2SC(=O)NC2=O)cc1OC	-	.	.	.	.	.
Cc1cc(N/C=C/C(=O)c2ccccc2)ccc1Br	-	.	.	.	.	.
O=[N+]([O-])c1ccc(O)c(C=NN2CCCCC2)c1	-	.	.	.	.	.
COC(=O)c1ccc(CNC(=O)COC(=O)/C=C/c2cccc(OC)c2)cc1	-	.	.	.	.	.
CSc1ccc(/C=C/c2ccc3cccc(O)c3n2)cc1	53	-	6.2	-	173	-
CCOC(=O)C1CCN(C(=O)C2(NC(=O)Nc3ccccc3C)CCCCC2)CC1	-	.	.	.	.	.
COc1cc(C(=O)Nc2ccc3c(c2)OCCO3)ccc1OC(F)F	-	59.2	3.37	-	-	-
N#C/C(=C\c1ccc(N2CCOCC2)o1)c1nc2ccccc2[nH]1	57	85	-	-	156	-
COc1ccc(CC(=O)Nc2ccc(N(C)C)c3ccccc23)cc1	-	.	.	.	.	.
COc1cc(/C=N/N=C(N)N)ccc1OCc1ccccc1Cl	-	-	4.31	-	-	-
CCCOc1ccc(/C=N/NC(=S)Nc2ccccc2[N+](=O)[O-])c(O)c1	.	-	-	-	-	-
Cc1nc(NC(=O)c2ccccc2O)sc1C	-	.	.	.	.	.
c1ccc(-c2nc3ccccc3[nH]2)nc1	-	-	-	-	-	-
O=c1cc(-c2ccc3c(c2)OCCO3)oc2ccc(Cl)cc12	-	50	7.2	-	214	-
Cc1cccn2c(=O)c3cc(C(=O)N4CCN(Cc5ccccc5)CC4)sc3nc12	-	.	.	.	.	.
Oc1ccc(Br)cc1-c1cc(-c2ccco2)[nH]n1	-	-	-	-	-	-
Clc1ccccc1OCc1nc(-c2ccccn2)no1	-	51	6.5	-	171	-
Cc1cccc(C(=O)Nc2sc3c(c2C#N)CCCCC3)c1	-	-	3.56	-	178.3	-
CSc1ccc(/C=N/Nc2ccc(Cl)c(C(=O)O)c2)cc1	-	-	12.3	-	139.1	-
Cc1cccc2c(N=O)c(O)n(CCc3ccccc3)c12	-	.	.	.	.	.
CC1CCCCN1S(=O)(=O)c1ccc(S(=O)(=O)N2CCN(C)CC2)cc1 (stereo unspecified)	-	.	.	.	.	.
SMILES	TRAIL sens C8	FLuc inh counter	NF-kB expr up	FLuc act counter	APP 5'UTR act	PPC-1+TRAIL kill
Cc1ccc(N(CC(=O)NCC2CCCO2)C(=O)Cn2nnc(-c3cccs3)n2)cc1 (stereo unspecified)	-	-	-	-	-	-
O=C(N/N=C/c1sc2ccccc2c1O)c1ccccc1	53	57	-	-	-	-
C=CCC[C@H](Cc1ccc(F)cc1)C(=O)OC[C@@H](Cc1c[nH]c2ccccc12)NC(=O)[C@@H](CC=C)CC(=O)NCCO	-	.	.	.	.	.
O=S(=O)(Oc1ccccc1-c1ccccc1)c1ccccc1	-	.	.	.	.	.
O=C(NCCc1ccccc1F)c1ccc2c(c1)OCCO2	92	.	.	.	.	.
O=C1c2ccccc2C(=O)C1c1ccc(O)cc1	-	-	3.8	-	-	-
CCCn1c(N)c(N(CCOC)C(=O)Cc2ccc(S(=O)(=O)N3CCOCC3)s2)c(=O)[nH]c1=O	-	.	.	.	.	.
CC(C)c1ccc(NC(=O)c2cc(Br)ccc2Br)cc1	-	-	-	-	-	-
Cc1ccc(NC(=O)ON=C2CCCC2)cc1	-	62	-	-	-	-
Clc1cccc(/C=N/Nc2nc(Cl)nc3ccccc23)c1	-	-	-	-	.	-
CCOC(=O)c1cnc(SCc2ccc(C(C)(C)C)cc2)nc1N	-	-	-	-	-	-
O=C(CSCSCC(=O)Nc1ccc2c(c1)OCO2)Nc1ccc2c(c1)OCO2	-	-	-	-	-	-
Clc1ccc(/C=N/Nc2ncnc3ccccc23)cc1Cl	-	-	4.9	-	.	-
CCN(Cc1ccc2c(c1)OCCO2)C(=O)CSc1nc(C)nc2sc(C)c(C)c12	-	.	.	.	.	.
COc1ccc(-c2csc(NCc3ccco3)n2)cc1	-	71.9	6.2	-	157.7	-

Screens deposited in PubChem BioAssay by several laboratories.
